Results taken from publication PMC6957258 (Bioorganic & medicinal chemistry, 2013).
Where two headings read alike, the source gives them in different places.

Key:
human TRPV1 [1] = target: T1, human TRPV1 (Homo sapiens, UniProt Q8NER1); assay: FLIPR antagonism of pH activation, hTRPV1 in CHO cells; type: cell-based; details: read-out: IC50 [pH], inhibition of pH activation
[2] = test system: capsaicin-induced hypothermia; assay: Capsaicin-induced hypothermia in mice; type: in vivo; details: for inhibition of the effect of capsaicin on body temperature: 0.3 mg/Kg po 15 min before capsaicin 3 mg/Kg ip
In short: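 Mice, n = 5 per group. Body temperature (°C) was recorded after capsaicin challenge, with readings taken up to 60 min. Data are given as mean ± SEM and compared with vehicle-treated animals, with significance at p < 0.05.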

[3] = test system: CCI-induced cold allodynia (neuropathic pain model); details: rat, po; cited from earlier work
human TRPV1 [4] = target: T1, human TRPV1; assay: FLIPR antagonism of capsaicin; type: cell-based
[5] = test system: capsaicin-induced hypothermia; details: mice; cited from earlier work

T1 sequence (Q8NER1 whole entry): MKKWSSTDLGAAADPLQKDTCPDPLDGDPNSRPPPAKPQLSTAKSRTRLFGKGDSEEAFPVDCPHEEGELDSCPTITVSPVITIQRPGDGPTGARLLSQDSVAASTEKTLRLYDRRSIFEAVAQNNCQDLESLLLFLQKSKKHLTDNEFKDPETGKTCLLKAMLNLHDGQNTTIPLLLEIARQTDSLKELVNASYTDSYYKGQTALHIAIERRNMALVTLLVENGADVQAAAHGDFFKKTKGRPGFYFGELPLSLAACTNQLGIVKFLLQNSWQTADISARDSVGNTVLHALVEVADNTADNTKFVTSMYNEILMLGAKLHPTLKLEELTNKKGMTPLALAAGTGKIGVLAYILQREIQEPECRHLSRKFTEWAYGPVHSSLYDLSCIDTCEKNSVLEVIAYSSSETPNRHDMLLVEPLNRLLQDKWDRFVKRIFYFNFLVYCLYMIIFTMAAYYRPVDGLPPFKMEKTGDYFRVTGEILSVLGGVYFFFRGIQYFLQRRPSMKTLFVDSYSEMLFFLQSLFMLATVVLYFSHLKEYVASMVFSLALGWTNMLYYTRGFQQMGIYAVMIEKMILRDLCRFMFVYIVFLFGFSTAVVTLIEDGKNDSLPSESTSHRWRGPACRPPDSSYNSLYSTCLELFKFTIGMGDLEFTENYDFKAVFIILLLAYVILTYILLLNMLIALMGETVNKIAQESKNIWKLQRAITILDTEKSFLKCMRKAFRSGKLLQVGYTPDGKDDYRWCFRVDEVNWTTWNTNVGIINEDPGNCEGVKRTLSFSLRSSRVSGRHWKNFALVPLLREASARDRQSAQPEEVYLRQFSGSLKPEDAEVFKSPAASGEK

SMILES | IC50 (human TRPV1 [1]) | further results
C[C@@H](C(=O)NCc1ccc(C(F)(F)F)nc1SC1CCCCC1)c1ccc(NS(C)(=O)=O)c(F)c1 [24R, (R)-N-((2-(Cyclohexylthio)-6-(trifluoromethyl)pyridin-3-yl)methyl)-2-(3-fluoro-4-(methylsulfonamido)phenyl)propanamide] | > 1 µM | –
C[C@H](C(=O)NCc1ccc(C(F)(F)F)nc1SC1CCCCC1)c1ccc(NS(C)(=O)=O)c(F)c1 [24S, (S)-N-((2-(Cyclohexylthio)-6-(trifluoromethyl)pyridin-3-yl)methyl)-2-(3-fluoro-4-(methylsulfonamido)phenyl)propanamide] | – | effect on capsaicin-induced hypothermia [2]: blocked capsaicin-induced hypothermia; inhibition of the effect of capsaicin on body temperature ([2]; at 15 min): partial inhibition; inhibition of the effect of capsaicin on body temperature ([2]; at 30 min): completely inhibited
C[C@H](C(=O)NCc1ccc(C(C)(C)C)cc1)c1ccc(NS(C)(=O)=O)c(F)c1 [compound 1] | – | ED50 anti-allodynic efficacy [3]: 26.6 mg/kg
CC1CCN(c2nc(C(F)(F)F)ccc2CNC(=O)[C@@H](C)c2ccc(NS(C)(=O)=O)c(F)c2)CC1 [compound 2] | – | fold better than prototype 1 for CAP antagonism (human TRPV1 [4]; ratio versus 1): approximately 100 fold; effect on capsaicin-induced hypothermia [5]: blocked capsaicin-induced hypothermia; ED50 anti-allodynic efficacy [3]: 0.9 mg/kg
CC(C(=O)NCc1ccc(C(F)(F)F)nc1SCC(F)(F)F)c1ccc(NS(C)(=O)=O)c(F)c1 (centres unmarked) [compound 11, 2-(3-Fluoro-4-(methylsulfonamido)phenyl)-N-((2-(2,2,2-trifluoroethylthio)-6-(trifluoromethyl)pyridin-3-yl)methyl) propanamide] | > 1 µM | –
CC(C(=O)NCc1ccc(C(F)(F)F)nc1SCCC(=O)O)c1ccc(NS(C)(=O)=O)c(F)c1 (centres unmarked) [compound 20, 3-(3-((2-(3-Fluoro-4-(methylsulfonamido)phenyl)propanamido)methyl)-6-(trifluoromethyl)pyridin-2-ylthio) propanoic acid] | > 1 µM | –
CC(C(=O)NCc1ccc(C(F)(F)F)nc1SCCC(=O)N1CCCC1)c1ccc(NS(C)(=O)=O)c(F)c1 (centres unmarked) [compound 22, 2-(3-Fluoro-4-(methylsulfonamido)phenyl)-N-((2-(3-oxo-3-(pyrrolidin-1-yl)propylthio)-6-(trifluoromethyl)pyridin-3-yl)methyl)propanamide] | > 1 µM | –
CC(C(=O)NCc1ccc(C(F)(F)F)nc1SC1CCCC1)c1ccc(NS(C)(=O)=O)c(F)c1 (centres unmarked) [compound 23, N-((2-(Cyclopentylthio)-6-(trifluoromethyl)pyridin-3-yl)methyl)-2-(3-fluoro-4-(methylsulfonamido)phenyl)propanamide] | > 1 µM | –
CC(C(=O)NCc1ccc(C(F)(F)F)nc1[S+]([O-])C1CCCCC1)c1ccc(NS(C)(=O)=O)c(F)c1 (centres unmarked) [compound 25, N-((2-(Cyclohexylsulfinyl)-6-(trifluoromethyl)pyridin-3-yl)methyl)-2-(3-fluoro-4-(methylsulfonamido)phenyl)propanamide] | > 1 µM | –
CC(C(=O)NCc1ccc(C(F)(F)F)nc1S(=O)(=O)C1CCCCC1)c1ccc(NS(C)(=O)=O)c(F)c1 (centres unmarked) [compound 26, N-((2-(Cyclohexylsulfonyl)-6-(trifluoromethyl)pyridin-3-yl)methyl)-2-(3-fluoro-4-(methylsulfonamido)phenyl)propanamide] | > 1 µM | –
CC(C(=O)NCc1ccc(C(F)(F)F)nc1SC1CCCCC1C)c1ccc(NS(C)(=O)=O)c(F)c1 (centres unmarked) [compound 28, 2-(3-Fluoro-4-(methylsulfonamido)phenyl)-N-((2-(2-methylcyclohexylthio)-6-(trifluoromethyl)pyridin-3-yl)methyl)propanamide] | > 1 µM | –
CCC1CCC(Sc2nc(C(F)(F)F)ccc2CNC(=O)C(C)c2ccc(NS(C)(=O)=O)c(F)c2)CC1 (centres unmarked) [compound 29, N-((2-(4-Ethylcyclohexylthio)-6-(trifluoromethyl)pyridin-3-yl)methyl)-2-(3-fluoro-4-(methylsulfonamido)phenyl)propanamide] | > 1 µM | –
CC(C(=O)NCc1ccc(C(F)(F)F)nc1SCC1CCCCC1)c1ccc(NS(C)(=O)=O)c(F)c1 (centres unmarked) [compound 31, N-((2-(Cyclohexylmethylthio)-6-(trifluoromethyl)pyridin-3-yl)methyl)-2-(3-fluoro-4-(methylsulfonamido)phenyl)propanamide] | – | fold less potent than 24 (human TRPV1 [4]; ratio of Ki(CAP) versus 24): 2.5 fold
CC(C(=O)NCc1ccc(C(F)(F)F)nc1SCc1ccco1)c1ccc(NS(C)(=O)=O)c(F)c1 (centres unmarked) [compound 37, 2-(3-Fluoro-4-(methylsulfonamido)phenyl)-N-((2-(furan-2-ylmethylthio)-6-(trifluoromethyl)pyridin-3-yl)methyl)propanamide] | > 1 µM | –
CC(C(=O)NCc1ccc(C(F)(F)F)nc1SCc1cccs1)c1ccc(NS(C)(=O)=O)c(F)c1 (centres unmarked) [compound 38, 2-(3-Fluoro-4-(methylsulfonamido)phenyl)-N-((2-(thiophen-2-ylmethylthio)-6-(trifluoromethyl)pyridin-3-yl)methyl)propanamide] | > 1 µM | –
CC(C)C[C@H](CN)CC(=O)O [pregabalin] | – | ED50 anti-allodynic efficacy [3]: 42.2 mg/kg
